Tests used:
[1] = test system: Mus musculus; assay: […] anticancer activity against B6D2F-1 mice bearing Lewis Lung Carcinoma measured by the average weight change(g) after day 10 at an intraperitoneal dose of 3(mg/kg).; type: functional
Procedure, shortened: (§1)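 Male B6D2F1 mice (8 weeks old, 20–25 g) received 4×10^6 Lewis lung carcinoma cells sc on day -2. Dosing was ip, QDx5, starting on day 1. Groups were 4 control mice and 3 mice per dose. Tumor size and average body-weight change were evaluated on days 7, 10 and 14. Tumor volume is expressed as the treated/control ratio.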

[2] = test system: Mus musculus; assay: […] anticancer activity against B6D2F-1 mice bearing Lewis Lung Carcinoma measured by the Average tumor vol after day 10 at an intraperitoneal dose of 3(mg/kg).; type: functional; procedure, shortened: as §1
[3] = test system: Mus musculus; assay: […] anticancer activity against B6D2F-1 mice bearing P388 leukemia measured by the Average tumor vol after day 10 at an intravenous dose of 3(mg/kg).; type: functional
[4] = test system: HL-60; assay: In vitro inhibition of human leukemic HL-60 cell growth in culture; type: functional, cell-based
Procedure, shortened: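 HL-60 cells were seeded at 5×10^4 cells/mL in RPMI 1640 with 10% heat-inactivated FBS, penicillin and streptomycin, at 37 °C in 5% CO2. Cells were exposed for 72 h to six or seven drug concentrations, run in duplicate. Viability was read by XTT-tetrazolium microculture absorbance, and IC50 was derived from median-effect plot analysis.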

[5] = test system: Mus musculus; assay: […] anticancer activity against B6D2F-1 mice bearing P388 leukemia measured by the increase in lifespan(%) at an intravenous dose of 10(mg/kg)..; type: functional
Procedure, shortened: (§2)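 Male B6D2F1 mice, 8 weeks old, 20–25 g. P388/0 ascites cells (0.2 mL, ascites:saline 1.10) were implanted iv on day 0, and the tumor grew in the liver. Drug was given iv by tail vein on days 1, 3, 5, 7 and 9 (Q2Dx5), with 4–5 mice per group. Survival time was scored as 8 a.m. (0.0), 1 p.m. (0.25) or 5 p.m. (0.5) deaths. %ILS was averaged against untreated controls, and toxic deaths were counted.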

[6] = test system: Mus musculus; assay: […] anticancer activity against B6D2F-1 mice bearing Sarcoma 180 measured by the average weight change(g) after day 7 at an intraperitoneal dose of 5(mg/kg).; type: functional
Procedure, shortened: (§3)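 Male B6D2F1 mice (8 weeks old, 20–25 g) were inoculated sc with 3×10^6 Sarcoma 180 cells on day 0. Dosing was ip, QDx5, starting on day 1. Groups were 4 control mice and 2 mice per dose. Average body weight change (g) and treated/control tumor volume were evaluated on days 7, 10 and 14.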

[7] = test system: Mus musculus; assay: […] anticancer activity against B6D2F-1 mice bearing Lewis Lung Carcinoma measured by the Average tumor vol after day 7 at an intraperitoneal dose of 6(mg/kg).; type: functional; procedure, shortened: as §1
[8] = test system: Mus musculus; assay: […] anticancer activity against B6D2F-1 mice bearing Lewis Lung Carcinoma measured by the average weight change(g) after day 7 at an intraperitoneal dose of 6(mg/kg).; type: functional; procedure, shortened: as §1
[9] = test system: Mus musculus; assay: […] anticancer activity against B6D2F-1 mice bearing P388 leukemia measured by the Average survival time(day+/-SD) at an intravenous dose of 15(mg/kg).; type: functional; procedure, shortened: as §2
[10] = test system: Mus musculus; assay: […] anticancer activity against B6D2F-1 mice bearing Lewis Lung Carcinoma measured by the Average tumor vol after day 14 at an intraperitoneal dose of 3(mg/kg).; type: functional; procedure, shortened: as §1
[11] = test system: Mus musculus; assay: […] anticancer activity against B6D2F-1 mice bearing P388 leukemia measured by the Average tumor vol after day 10 at an intravenous dose of 5(mg/kg).; type: functional
[12] = test system: Mus musculus; assay: […] anticancer activity against B6D2F-1 mice bearing Sarcoma 180 measured by the average weight change(g) after day 10 at an intraperitoneal dose of 3(mg/kg).; type: functional; procedure, shortened: as §3
[13] = test system: Mus musculus; assay: […] anticancer activity against B6D2F-1 mice bearing Sarcoma 180 measured by the average weight change(g) after day 14 at an intraperitoneal dose of 7(mg/kg).; type: functional; procedure, shortened: as §3
[14] = test system: Mus musculus; assay: […] anticancer activity against B6D2F-1 mice bearing Sarcoma 180 measured by the Average tumor vol after day 7 at an intravenous dose of 5(mg/kg).
[15] = test system: Mus musculus; assay: […] anticancer activity against B6D2F-1 mice bearing P388 leukemia measured by the increase in lifespan(%) at an intravenous dose of 15(mg/kg).; type: functional; procedure, shortened: as §2
[16] = test system: Mus musculus; assay: […] anticancer activity against 5 B6D2F-1 mice bearing P388 leukemia measured by the toxicity death at an intravenous dose of 15(mg/kg).; type: organism-based; settings: in vivo; procedure, shortened: as §2
[17] = test system: Mus musculus; assay: […] anticancer activity against B6D2F-1 mice bearing Sarcoma 180 measured by the average weight change(g) after day 10 at an intraperitoneal dose of 5(mg/kg).; type: functional; procedure, shortened: as §3

In the case of `CCOC(=O)Nc1cc(CO)cc(Nc2c3ccccc3nc3ccccc23)c1`, the Average weight change [1] is reported as -1.3 g, the Average tumor volume [2] is reported as 0.63 and the Average tumor volume [3] is reported as 1.21. For the same compound, the IC50 [4] was 4.4 nM, the Increase in life-span [5] was 188% and the Average weight change [6] was -2.6 g. The Average tumor volume [7] was 0.44, the Average weight change [8] was -3 g and the Average survival [9] was 13.2 days. The Average tumor volume [10] was 0.68, the Average tumor volume [11] was 0.63 and the Average weight change [12] was -0.7 g. It also gave an Average weight change [13] of -0.4 g, an Average tumor volume [14] of 0.06 and an Increase in life-span [15] of 106%. For the same compound, the Toxicity related death [16] was 4 and the Average weight change [17] was 1 g.

— ChEMBL document CHEMBL1132156, “Synthesis and structure-activity relationships of potential anticancer agents: alkylcarbamates of 3-(9-acridinylamino)-5-hydroxymethylaniline” (J Med Chem, 1999)
